Measurements published in ChEMBL document CHEMBL4725247, “Cytosolic delivery of peptidic STAT3 SH2 domain inhibitors” (Bioorg Med Chem, 2020).
Calls of active or inactive are those of the source. The calls are words filed in the database; no cut-off is given here. Where a SMILES comes first, the peptide text is derived from it. Bridges are numbered along the chain shown (N, C = ends). Roman numbers before positions name the chains, in order. [ ]: non-standard residue; d: D form. F2Pmp = N[C@@H](Cc1ccc(C(F)(F)P(=O)(O)O)cc1)C(=O)O; pY = N[C@@H](Cc1ccc(OP(=O)(O)O)cc1)C(=O)O; 2Nal = N[C@@H](Cc1ccc2ccccc2c1)C(=O)O; βAla = NCCC(=O)O

Key:
[1] = Stability in human HeLa cell lysate assessed as compound remaining at 150 uM measured after 1 hr by reverse-phase HPLC assay; type: ADME, subcellular; settings: read-out: Stabilty
In short: (§1)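 Clarified lysate made from HeLa cells lysed on ice for 15 min in 50 mM Tris, 250 mM NaCl, 0.5% IGEPAL CA-630, pH 8.0. Peptide added at 150 μM and held at 37 °C. Peak area normalized to time zero.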

[2] = target: Signal transducer and activator of transcription 3 (Homo sapiens) (UniProt P40763); assay: Inhibition of OSM-stimulated STAT3 activity in human U3A cell at 25 uM pretreated for 24 hrs followed by OSM stimulation and measured after 6 hrs by bright Glo-luciferase reporter gene assay
Chain of Signal transducer and activator of transcription 3 (Homo sapiens) (P40763 whole entry): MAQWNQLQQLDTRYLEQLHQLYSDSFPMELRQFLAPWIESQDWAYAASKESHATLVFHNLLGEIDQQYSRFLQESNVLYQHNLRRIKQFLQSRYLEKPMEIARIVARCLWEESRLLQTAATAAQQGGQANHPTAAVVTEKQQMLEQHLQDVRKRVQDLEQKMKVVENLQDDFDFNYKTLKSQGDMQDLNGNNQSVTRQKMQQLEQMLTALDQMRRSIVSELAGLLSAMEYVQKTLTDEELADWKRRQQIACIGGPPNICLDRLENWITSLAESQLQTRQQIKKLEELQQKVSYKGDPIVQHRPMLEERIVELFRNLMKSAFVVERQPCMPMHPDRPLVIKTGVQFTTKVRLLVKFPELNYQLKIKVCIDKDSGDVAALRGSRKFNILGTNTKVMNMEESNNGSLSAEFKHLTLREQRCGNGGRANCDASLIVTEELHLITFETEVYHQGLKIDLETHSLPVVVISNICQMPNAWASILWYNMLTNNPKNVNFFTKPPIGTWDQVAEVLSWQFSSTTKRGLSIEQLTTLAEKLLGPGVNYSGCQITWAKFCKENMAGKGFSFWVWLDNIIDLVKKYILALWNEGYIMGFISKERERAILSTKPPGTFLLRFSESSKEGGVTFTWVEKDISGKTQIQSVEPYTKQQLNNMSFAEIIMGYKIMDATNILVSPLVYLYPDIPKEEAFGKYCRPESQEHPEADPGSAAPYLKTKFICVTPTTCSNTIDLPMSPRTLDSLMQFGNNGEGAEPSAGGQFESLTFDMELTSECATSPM
In short: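 STAT3-luc U3A fibrosarcoma reporter cells seeded at 10⁴ cells/well overnight. Pretreated with peptide or vehicle (10 or 25 μM) for 24 h at 37 °C in DMEM + 10% FBS, then stimulated 6 h with OSM 10 ng/mL. Luciferase read by Bright-Glo luminescence. Controls: OSM alone and unstimulated cells.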

[3] = Stability of the compound in DMEM with 10% FBS (fetal bovine serum) at 150 uM measured at 24 hrs by reverse-phase HPLC assay
[4] = Stability in human HeLa cell lysate assessed as compound remaining at 150 uM measured after 24 hrs by reverse-phase HPLC assay; type: ADME, subcellular; settings: read-out: Stabilty; in short: as §1
MDA-MB-468 = assay: Cytotoxicity against human MDA-MB-468 cells assessed as cell viability at 25 uM measured after 72 hrs by Celltiter-Glo assay; type: functional, cell-based
In short: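 MDA-MB-468 breast cancer cells seeded at 3 × 10³ cells/well overnight, then given peptide or vehicle (10 or 25 μM) and kept at 37 °C for 72 h. Viability read by CellTiter-Glo luminescence.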

Structure (SMILES) | remaining at 1 h, 150 µM [1] [%] | inhibition [2] | Stabilty [3] | remaining at 24 h, 150 µM [4] [%] | Activity (MDA-MB-468)
CC(C)C[C@H](NC(=O)[C@H](Cc1ccc(OP(=O)(O)O)cc1)NC(=O)CNC(=O)CCNC(=O)CCNC(=O)CC[C@@H]1NC(=O)[C@@H](CCCNC(=N)N)NC(=O)[C@H](CCCNC(=N)N)NC(=O)[C@@H](CCCNC(=N)N)NC(=O)[C@H](CCCNC(=N)N)NC(=O)[C@H](Cc2ccc3ccccc3c2)NC(=O)[C@@H](Cc2ccccc2)NC(=O)[C@H](Cc2ccccc2)NC1=O)C(=O)N1CCC[C@H]1C(=O)N[C@@H](CCC(N)=O)C(=O)N[C@H](C(=O)N[C@H](C(N)=O)C(C)C)[C@@H](C)O (I: cyclo([2Nal]R[dR]R[dR]EF[dF]) / II: [βAla][βAla]G[pY]LPQTV-NH2; amide I:6-II:N) | < 20 | inactive | Unstable |  | 
CC(C)C[C@H](NC(=O)[C@H](Cc1ccc(C(F)(F)P(=O)(O)O)cc1)NC(=O)CNC(=O)CCNC(=O)CCNC(=O)CC[C@@H]1NC(=O)[C@@H](CCCNC(=N)N)NC(=O)[C@H](CCCNC(=N)N)NC(=O)[C@@H](CCCNC(=N)N)NC(=O)[C@H](CCCNC(=N)N)NC(=O)[C@H](Cc2ccc3ccccc3c2)NC(=O)[C@@H](Cc2ccccc2)NC(=O)[C@H](Cc2ccccc2)NC1=O)C(=O)N1CCC[C@H]1C(=O)N[C@@H](CCC(N)=O)C(=O)N[C@H](C(=O)N[C@H](C(N)=O)C(C)C)[C@@H](C)O (I: cyclo(F[dF][2Nal]R[dR]R[dR]E) / II: [βAla][βAla]G[F2Pmp]LPQTV-NH2; amide I:8-II:N) |  | inactive | Stable |  | 
CC(C)C[C@H](NC(=O)[C@H](Cc1ccc(C(F)(F)P(=O)(O)O)cc1)NC(=O)CNC(=O)CCNC(=O)CCNC(=O)CC[C@@H]1NC(=O)[C@@H](CCCNC(=N)N)NC(=O)[C@H](CCCNC(=N)N)NC(=O)[C@@H](CCCNC(=N)N)NC(=O)[C@H](CCCNC(=N)N)NC(=O)[C@H](Cc2ccc3ccccc3c2)NC(=O)[C@@H](Cc2ccccc2)NC(=O)[C@H](Cc2ccccc2)NC1=O)C(=O)N1CCC[C@H]1C(=O)N(C)[C@@H](CCC(N)=O)C(=O)N[C@H](C(=O)N[C@H](C(N)=O)C(C)C)[C@@H](C)O |  | inactive |  | 100 | inactive
